# Hits are enriched below; roughly 1.1% of the tested compounds scored in any of these assays.
# proCasp7 act: counter-screen for procaspase-3 activators: activators of human procaspase-7 | P55210 | recombinant procaspase-7, Ac-DEVD-pNA absorbance 405 nm; D23A/D198A/D206A triple mutant, cannot self-cleave; scale: DMSO 0, 5 µM enzyme 100 | activation, % at 8.5 µM | 0.093% of 330,000 active;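 active = percent activation above the screen-wide mean plus 3 SD, cut at about 25% in these data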
# Target sequence (P55210 whole entry D23A/D198A/D206A): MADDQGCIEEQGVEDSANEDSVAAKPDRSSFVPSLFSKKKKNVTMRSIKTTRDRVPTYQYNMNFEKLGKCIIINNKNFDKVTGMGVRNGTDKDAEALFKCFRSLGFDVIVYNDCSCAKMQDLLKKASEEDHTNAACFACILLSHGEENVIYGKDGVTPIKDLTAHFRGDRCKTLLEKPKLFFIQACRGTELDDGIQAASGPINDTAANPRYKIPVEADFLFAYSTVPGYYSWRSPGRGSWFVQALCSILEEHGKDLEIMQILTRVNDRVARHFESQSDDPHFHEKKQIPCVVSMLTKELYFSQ
#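 Replicates: singlicate. Assay system: Procaspase-7 triple mutant (PC-7 D3A). Signal: 405 nm absorbance of p-nitroaniline. Times: 1 h preincubation, 2 h reaction. Buffer or medium: Zinc-free HEPES pH 7.4 with 300 mM NaCl, 0.01% Triton X-100. Also added: DEVD-pNA substrate. Benchmarks: DMSO wells as 0%, DMSO with 5 µM added PC-7 as 100%.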
# aDG glyco act: alpha-DG glycosylation activation; activation, % at 10 µM; 0.22% of 360,000 active; Pro5-aDG cells, alpha-DG glycosylation AlphaScreen (IIH6); 0% Pro5, 100% B10-LARGE cell signal; AID 624168;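 active = activation of at least 8% versus controls, or a plate z-score of at least 8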;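 also: Pro5 are CHO cells carrying HIG-tagged alpha-DG that lacks glycosylation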
# procasp3 activ: procaspase-3 (human) activation | recombinant procaspase-3 D3A, Ac-DEVD-pNA absorbance 405 nm | activation, % at 8.5 µM | 0.11% of 330,000 active;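 active = activation above the mean of all tested compounds plus 3 SD, cut at about 21% in these data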;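 also: 0% = DMSO alone and 100% = DMSO wells spiked with extra 5 µM PC-3 D3A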
# Target sequence (P42574 whole entry D9A/D28A/D175A): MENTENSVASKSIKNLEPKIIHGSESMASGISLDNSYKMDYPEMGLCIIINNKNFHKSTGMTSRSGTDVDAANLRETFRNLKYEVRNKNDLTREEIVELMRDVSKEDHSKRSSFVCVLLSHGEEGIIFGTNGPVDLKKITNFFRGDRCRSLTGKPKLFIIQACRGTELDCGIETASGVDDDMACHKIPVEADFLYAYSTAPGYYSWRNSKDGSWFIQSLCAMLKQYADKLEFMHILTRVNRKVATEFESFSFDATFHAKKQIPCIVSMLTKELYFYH
#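 Compound: 8.5 µM single point, 0.8% DMSO / Material: Autoprocessing-dead procaspase-3 D3A mutant enzyme / Timing: 1 h preincubation plus 2 h reaction at 25 °C / Medium: Zinc-free HEPES/NaCl buffer with 0.01% Triton X-100 at pH 7.4 / Technique: 405 nm absorbance of p-nitroaniline, reads at 0 and 120 min / Repeats: one well per compound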
# CaV13 FRET inh: Primary screen for inhibitors of IQ motif and Ca2+-dependent inactivation inhibitor domain binding in CACNA1D, Förster resonance energy transfer in living cells, …; HEK cells, CFP/YFP FRET ICDI-IQ, plate reader, 10 min; percent FRET-ratio fall versus neutral wells; 0.098% of 340,000 active; inhibition, % at 12.3 µM; AID 743397;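 active = mean replicate inhibition of at least 30% and at least 1% of replicates passing that level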;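 also: 0% = median of the neutral control wells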
# GRK2 aptamer HTS: inhibitors of human GRK2 displacing RNA aptamer. P25098. bead flow cytometry, FAM-aptamer displacement from GRK2. inhibition of aptamer binding, % at 10 µM. 0.59% of 330,000 active;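 active = inhibition of aptamer binding above 40%, roughly 3 SD of noise, on plates passing a quality check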;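 also: median bead fluorescence of bound FAM aptamer so fluorescent compounds give negative values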
# T cell modulator: T cell immune modulators affecting CD8 T cell-vesicle binding | 2C CD8+ T cell-vesicle binding, flow cytometry; active compounds read low | response (vesicle binding), % at 7 µM | 0.068% of 330,000 active;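 active = response, share of CD8 T cells binding vesicles, and their 90th percentile fluorescence all below set limits, cut at about 80% in these data, passing the limit was not always enough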;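 also: values below 100% mean blocked vesicle binding to the CD8+ T cells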
#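 material = purified 2C TCR transgenic mouse naive CD8+ T cells | controls = Unloaded micro-vesicles (low), QL9 vesicles with 0.7% DMSO (high) | detection = cytometric PE anti-B7-1 and Alexa647 anti-CD8 signals after 1% paraformaldehyde fixation | incubation = binding step 1.5 h, 37 °C, antibody labelling 20 min, ice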
# GRK2 CP1: human GRK2 inhibition confirmation, cherry pick 1. 4% of 2,000 active. AID 504451. bead-bound GRK2, FAM-aptamer displacement, flow cytometry. aptamer displacement, % at 10 µM. shares compounds with GRK2 aptamer HTS;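 active = aptamer displacement above 40%, near three times the noise of non-fluorescent compounds, on plates passing quality checks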;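 also: negative values mostly reflect intrinsic compound fluorescence rather than true enhancement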
# Aptamer quench: counter-screen for GRK2 aptamer inhibitors: fluorescent aptamer quenchers; shares compounds with GRK2 aptamer HTS; Fluorescent RNA aptamer beads, quenching, flow cytometry; active compounds read high; fluorescence change (kMESF span), kMESF (no concentration beside the values); 110 tested, under 10 active;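 active = compounds whose bead fluorescence drops by more than 37 kMESF across the dose range, marking them as dye quenchers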
# Aptamer quench SP: counter-screen for GRK2 aptamer inhibitors: fluorescent aptamer quenchers; shares compounds with GRK2 aptamer HTS; Carboxyfluorescein RNA aptamer on beads, flow cytometry quenching; active compounds read low; 2,000 tested, under 10 active; fluorescence response (% of DMSO), % at 10 µM;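 active = compounds that quench the bead-bound fluorescent RNA probe, cutting fluorescence to under half of the solvent control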;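 also: counterscreen run without GRK2 so only probe quenching by compound is measured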
# GRK2 confirm 2: confirmation of human GRK2 inhibitors binding RNA aptamer site; shares compounds with GRK2 aptamer HTS; bead-bound GRK2, FAM-aptamer displacement, flow cytometry; inhibition of aptamer binding, % at 10 µM; 360 tested, under 10 active;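 active = inhibition of aptamer binding above 40%, about triple the noise seen with nonglowing compounds, on plates passing quality control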;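 also: negative values mostly come from compounds that fluoresce themselves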
# Aptamer quench3: quenches fluorescent RNA aptamer, GRK2 hit artifact; 25 tested, under 10 active; Streptavidin beads, FAM-RNA aptamer fluorescence quenching, flow cytometry; change in fluorescence (kMESF span), kMESF (no concentration beside the values); shares compounds with GRK2 aptamer HTS; AID 504819;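 active = compounds quenching the bead-bound labeled aptamer, with fluorescence dropping by more than 37 kMESF over the dose range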
# FAM quench SP: counter-screen for GRK2 binding hits: quenchers of fluorescent RNA aptamer. carboxyfluorescein RNA aptamer beads, flow cytometry quenching; active compounds read low. 360 tested, under 10 active. fluorescence response vs DMSO, % at 10 µM. shares compounds with GRK2 aptamer HTS;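 active = response vs DMSO under 50%, meaning signal dropped by over half, treated as fluorescence quencher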;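 also: labelled aptamer on streptavidin beads without GRK2 as a quench counter-screen; 100% = bead fluorescence of DMSO wells and lower means quenching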
# FAM quench DR: counter-screen for GRK2 aptamer binding inhibitors: aptamer fluorescence quenching; 35 tested, under 10 active; AID 588496; Bead-bound FAM RNA aptamer fluorescence quenching, flow cytometry; active compounds read low; shares compounds with GRK2 aptamer HTS; fluorescence ratio to DMSO, % at 11.1 µM;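 active = compounds that dim the fluorescent label, raw bead signal shifting by over 33 units between lowest and highest dose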
# * = called active by the depositor; i = inactive; . = no result given.
SMILES,proCasp7 act,aDG glyco act,procasp3 activ,CaV13 FRET inh,GRK2 aptamer HTS,T cell modulator,GRK2 CP1,Aptamer quench SP,others
Cc1cc(Cl)cc(C)c1OCCn1ccnc1,0.9,0.0,-1.1,-18.4,42.0*,226.3,.,.,GRK2 confirm 2=-23.5;FAM quench SP=100.0
CCOC(=O)Cc1nnc(Nc2cccc(C)c2)c2ccccc12,-12.2,0.3,0.7,-6.3,92.0*,181.8,11.0,132.7,
COc1ccc(-n2nc3c(N4CCC(C(=O)N5CCC(C)CC5)CC4)nnc(C)c3c2C)cc1,1.9,0.3,4.0,-15.2,0.0,250.1,.,.,
COC(=O)[C@]12C[C@H](CC(=O)NCc3cccs3)C(=O)N(CCC3=CCCCC3)C1=C[C@H](C(C)(C)C)O[C@@H]2C,.,.,.,-8.8,.,.,.,.,
O=C(CC(Cc1ccccc1)C(=O)O)Nc1ccc(Cl)c(Cl)c1 (stereo not drawn),6.1,-0.2,-8.7,-19.5,99.0*,81.4,-2.1,100.2,
CCc1c(-c2ccccc2)ncn1CCc1ccccc1OC,.,.,.,-9.3,.,.,.,.,
CCCC(C)c1nnc(NC(=O)CCS(=O)(=O)c2ccccc2)s1 (stereo not drawn),-18.3,1.7,-2.3,-2.2,17.0,206.3,13.0,98.2,
CCCN(CCC)CCCNC(=O)c1ccc(CS(=O)(=O)c2c(Cl)cccc2Cl)o1,3.9,0.0,-2.7,-4.5,48.0*,165.6,.,.,GRK2 confirm 2=-14.5;FAM quench SP=99.0
CCOC(=O)c1cnc2c3c(noc13)CCC2,.,.,.,-4.8,.,.,.,.,
Cc1cc(S(=O)(=O)N2CCCCC2CCNC(=O)C(=O)NCc2cccnc2)ccc1F (stereo not drawn),8.3,0.7,10.9,-12.0,100.0*,131.2,0.9,104.3,
COCCn1c(=NC(=O)CSC(C)=O)sc2cc(OC)ccc21,1.2,0.2,4.5,-3.2,1.0,622.7,.,.,
CN(C)Cc1c(C(C)(C)O)[nH]c2cc(C(F)(F)F)ccc12,.,.,.,-5.0,.,.,.,.,
Cc1cccc(C(=O)N2CCN(c3ccc(C(F)(F)F)cn3)CC2)c1C,3.8,1.0,-4.2,-0.1,1.0,313.0,-13.2,100.3,
COCCN1Cc2cc(C(=O)OC)c3c(c2C1=O)c1cc(OC)ccc1n3S(=O)(=O)c1ccc(F)cc1,.,.,.,-8.4,.,.,.,.,
C=CC(C)(C)c1c2occc2c(O)c2ccc(=O)oc12,-11.5,-0.2,2.4,.,3.0,i,.,.,
CSC(=Cc1ccc(C(=O)c2ccc(C)cc2)n1C)S(C)=O (stereo not drawn),.,.,.,-5.2,.,.,.,.,
CC(C)Cc1nc2oc3c(=O)[nH]cnc3c2c2c1CCCC2,0.6,-0.2,4.0,-5.3,0.0,205.0,.,.,
CCN(CCCNC(=O)Cn1ncc2c([nH]c3ccc(C)cc32)c1=O)c1ccccc1,-5.5,0.0,4.4,-6.8,48.0*,331.9,-2.0,98.2,
COc1ccccc1-c1cccc2c3c([nH]c12)[C@@H]1C[C@H]2[C@@H](C(=O)N1CC3)[C@H](C)ON2C,.,.,.,-4.5,.,.,.,.,
CCCCOc1ncnc2c1[nH]c1ccc(OCC)cc12,-0.9,0.1,-6.4,.,1.0,520.3,.,.,
O=C(CCS(=O)(=O)c1ccc(Br)cc1)NCc1cccs1,11.3,0.0,-0.2,.,94.0*,280.3,57.5*,96.0,Aptamer quench=2.1;Aptamer quench3=4.1;FAM quench DR=98.0
O=C(CNc1cccc(F)c1)N1CCc2ccccc2C1,-8.5,0.0,7.2,-5.5,51.0*,440.0,.,.,GRK2 confirm 2=24.6;FAM quench SP=102.0
COc1ccc(N2Cc3cccc(C(=O)O)c3C2=O)cc1,1.1,-0.3,-4.9,.,61.0*,951.7,32.4,96.9,
O=C(O)c1cc2ccc(O)cc2oc1=O,.,0.0,.,13.8,.,.,.,.,
COCCNC(=O)c1c[nH]c2ccc(S(=O)(=O)Nc3ccccc3F)cc2c1=O,4.3,0.0,-3.6,-3.6,70.0*,156.6,6.5,100.1,
SMILES,proCasp7 act,aDG glyco act,procasp3 activ,CaV13 FRET inh,GRK2 aptamer HTS,T cell modulator,GRK2 CP1,Aptamer quench SP,others
Cc1cc(C)c2c(c1)C1(OCCO1)C(=O)N2,-2.3,-0.1,8.7,-19.9,18.0,137.5,1.1,103.4,
CCn1ncc(CNC(=O)C2(C)CC2(Cl)Cl)c1C (stereo not drawn),13.2,0.0,-1.6,-2.7,3.0,379.1,.,.,
COc1cccc(Oc2ccc(N/C=C/C(=O)C(C)(C)C)cc2)c1,8.6,-0.2,3.4,4.1,88.0*,417.8,-0.5,95.2,
CC(=O)O[C@@H]1C=C[C@@H](C#Cc2ccc(C(C)(C)C)cc2)O[C@@H]1COC(=O)NC(C)C,.,.,.,-3.4,.,.,.,.,
CCN1CCN(c2ccc(S(=O)(=O)N3CCCCC3)cc2NC(=O)c2ccccc2)CC1,1.8,0.0,-2.6,-6.3,0.0,353.3,.,.,
Cc1ccc([N+](=O)[O-])cc1NC(=S)NC(=O)c1cccs1,1.2,-0.1,-2.0,-14.1,62.0*,241.9,.,.,GRK2 confirm 2=5.1;FAM quench SP=99.0
Cc1ccc(NC(=O)COC(=O)CNC(=O)c2ccco2)cc1,3.4,-0.1,-5.6,-5.0,2.0,211.3,.,.,
S=C(SCc1cc(Cl)cc2c1OCOC2)N1CCSCC1,.,.,.,-4.0,.,.,.,.,
CCCCn1c(CNC(=O)C(C)(C)C)nc2ccccc21,0.1,0.3,9.0,-6.2,83.0*,786.2,-0.9,100.4,
